{"source": "ChEMBL document CHEMBL4602726", "about": "“Discovery of the First Vitamin K Analogue as a Potential Treatment of Pharmacoresistant Seizures” (J Med Chem, 2020)", "key": {"[1]": {"assay": "AUClast in CD1 mouse at 20 mg/kg, ip measured after 0.083 to 24 hrs by LC-MS/MS analysis", "format": "ADME, organism-based", "set-up": "time lower 0.083 hr, dose 20 mg/kg, time upper 24 hr, route intraperitoneal", "conditions": "in vivo", "method_in_brief": "(§1)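 Male CD-1 mice, 3 per route. Oral and ip at 20 mg/kg by gavage needle; iv at 5 mg/kg by tail vein. Vehicles were 20% DMA:40% PEG300:40% H2O for oral/iv and 5% DMSO:95% Neobee for ip. Blood sampled 0.083–24 h, plasma protein-precipitated with acetonitrile plus internal standard, LC-MS/MS (MRM). Non-compartmental analysis, linear trapezoidal AUC.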"}, "[2]": {"biological_target": "Cytochrome P450 2D6 (Homo sapiens, UniProt P10635)", "sequence (P10635 whole entry, canonical isoform)": "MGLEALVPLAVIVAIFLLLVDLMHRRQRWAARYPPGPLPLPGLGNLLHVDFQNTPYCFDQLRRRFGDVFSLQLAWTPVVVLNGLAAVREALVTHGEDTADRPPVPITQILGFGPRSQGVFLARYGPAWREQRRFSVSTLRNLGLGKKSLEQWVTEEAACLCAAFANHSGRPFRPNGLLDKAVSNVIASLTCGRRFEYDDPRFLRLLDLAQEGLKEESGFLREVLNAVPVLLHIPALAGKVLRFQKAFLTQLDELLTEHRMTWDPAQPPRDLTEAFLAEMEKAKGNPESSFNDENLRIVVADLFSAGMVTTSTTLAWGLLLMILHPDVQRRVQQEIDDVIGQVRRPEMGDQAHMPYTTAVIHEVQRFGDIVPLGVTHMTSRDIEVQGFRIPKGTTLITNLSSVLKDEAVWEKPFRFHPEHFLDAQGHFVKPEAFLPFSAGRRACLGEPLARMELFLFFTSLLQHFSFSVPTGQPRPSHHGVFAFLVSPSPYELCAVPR", "assay": "Inhibition of CYP2D6 in human liver microsomes using isoform-specific probe substrates incubated for 15 to 30 mins by LC-MS/MS analysis", "format": "ADME", "method_in_brief": "(§2)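 Pooled mixed-gender human liver microsomes 0.2 mg/mL in 100 mM potassium phosphate with 2 mM NADPH. Isoform-specific probe substrates near Km. Organic solvent ≤1% final. Incubated 37°C for 15–30 min, quenched with acetonitrile plus internal standard. Probe metabolites measured by LC-MS/MS; percent inhibition versus vehicle, IC50 by variable-slope sigmoid fit.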"}, "[3]": {"assay": "Drug level in CD1 mouse plasma at 400 mg/kg, ip after 1 hr by LC-MS/MS analysis", "format": "ADME, organism-based", "method_in_brief": "(§3)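 Male mice fasted overnight and given ip dose in 95% Miglyol 840/5% DMSO. Plasma precipitated 3:1 with acetonitrile plus internal standard. Brain homogenized 3:1 in PBS, then acetonitrile extraction. LC-MS/MS in MRM mode, standard curve 1 ng/mL–10 μg/mL. Ratio = mean tissue (ng/g) over mean plasma (ng/mL) concentration.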"}, "[4]": {"assay": "Drug level in CD1 mouse brain at 400 mg/kg, ip after 0.5 hrs by LC-MS/MS analysis", "format": "ADME, organism-based", "conditions": "read-out: Drug uptake", "method_in_brief": "as §3"}, "[5]": {"assay": "Ratio of drug level in brain to plasma in CD1 mouse at 400 mg/kg, ip after 4 hrs by LC-MS/MS analysis", "format": "ADME, organism-based", "conditions": "brain and plasma, read-out: BPR", "method_in_brief": "as §3"}, "[6]": {"biological_target": "Cytochrome P450 3A4 (Homo sapiens, UniProt P08684)", "sequence (P08684 whole entry, canonical isoform)": "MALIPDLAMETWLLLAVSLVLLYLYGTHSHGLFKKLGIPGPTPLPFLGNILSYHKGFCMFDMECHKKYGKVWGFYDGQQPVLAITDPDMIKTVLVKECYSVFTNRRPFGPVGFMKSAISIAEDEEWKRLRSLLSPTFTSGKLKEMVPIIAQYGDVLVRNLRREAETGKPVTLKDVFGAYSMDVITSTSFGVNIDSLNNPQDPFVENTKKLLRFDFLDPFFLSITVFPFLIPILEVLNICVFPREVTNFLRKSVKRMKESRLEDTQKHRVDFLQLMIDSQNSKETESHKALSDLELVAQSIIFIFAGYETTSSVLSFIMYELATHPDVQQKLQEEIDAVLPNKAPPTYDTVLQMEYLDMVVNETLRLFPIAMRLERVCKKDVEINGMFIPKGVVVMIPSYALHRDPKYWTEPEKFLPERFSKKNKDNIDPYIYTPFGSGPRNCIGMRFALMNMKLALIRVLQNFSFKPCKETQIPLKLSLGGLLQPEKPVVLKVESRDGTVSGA", "assay": "Inhibition of CYP3A4 in human liver microsomes using isoform-specific probe substrates incubated for 15 to 30 mins by LC-MS/MS analysis", "format": "ADME", "method_in_brief": "as §2"}, "[7]": {"assay": "Cmax in CD1 mouse at 20 mg/kg, po measured after 0.083 to 24 hrs by LC-MS/MS analysis", "format": "ADME, organism-based", "set-up": "dose 20 mg/kg, route oral", "conditions": "in vivo", "method_in_brief": "as §1"}, "[8]": {"assay": "Drug level in CD1 mouse plasma at 400 mg/kg, ip after 4 hrs by LC-MS/MS analysis", "format": "ADME, organism-based", "method_in_brief": "as §3"}, "[9]": {"assay": "Drug level in CD1 mouse plasma at 400 mg/kg, ip after 2 hrs by LC-MS/MS analysis", "format": "ADME, organism-based", "method_in_brief": "as §3"}, "[10]": {"assay": "Drug level in CD1 mouse brain at 400 mg/kg, ip after 2 hrs by LC-MS/MS analysis", "format": "ADME, organism-based", "conditions": "read-out: Drug uptake", "method_in_brief": "as §3"}, "[11]": {"assay": "Cmax in CD1 mouse at 20 mg/kg, ip measured after 0.083 to 24 hrs by LC-MS/MS analysis", "format": "ADME, organism-based", "set-up": "dose 20 mg/kg, route intraperitoneal", "conditions": "in vivo", "method_in_brief": "as §1"}, "[12]": {"assay": "Drug reactivity with 2-mercaptoethanol measured over 24 hrs", "format": "physicochemical"}, "[13]": {"assay": "Drug level corresponding to free EC50 in CD1 mouse at 200 to 400 mg/kg, ip by LC-MS/MS analysis", "format": "ADME, organism-based", "conditions": "in vivo"}, "[14]": {"assay": "Toxicity in CF1 mouse assessed as induction of motor impairment during acute (1 hr) observation period by rotarod assay", "conditions": "mouse, in vivo, 1 h", "method_in_brief": "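Male CF-1 mice, ip dosing in miglyol 840/DMSO (95%/5%), up to 800 mg/kg. Rotarod at 6 rpm done 1 h after dosing, on the same animals just before 6 Hz testing. Falling three times within one minute scored as impaired; animals also inspected visually.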"}, "[15]": {"assay": "Toxicity in mouse HT22 cells assessed as inhibition of cell viability at 10 uM incubated for 48 hrs by Cell-titer-Blue dye based fluorescence spectrophotometry relative to control", "set-up": "species or system HT-22", "conditions": "read-out: Activity", "method_in_brief": "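HT-22 cells in DMEM high glucose with 10% FBS, 2000 per well. Serially diluted compound added after 12 h, incubated 48 h. […] Background subtracted, normalized to control wells.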"}, "[16]": {"assay": "Drug reactivity with 2-mercaptoethanol measured over 6 hrs", "format": "physicochemical"}, "[17]": {"system": "Mus musculus", "assay": "Anti-seizure activity in ip dosed CF1 mouse assessed as reduction in hindlimb tonic extension during seizure measured at 1 hr by MES test", "format": "functional", "method_in_brief": "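Male CF-1 mice, n=8 per dose, dosed ip as 0.5% HPMC suspension, tested 1 h later. Corneal 60 Hz, 50 mA, 2 s shock after 0.5% tetracaine applied to eyes. Protection = absence of hindlimb tonic extension. ED50 from four dose levels.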"}, "[18]": {"assay": "Toxicity in CF1 mouse assessed as induction of discolored urine", "conditions": "in vivo"}, "[19]": {"assay": "Tmax in CD1 mouse at 20 mg/kg, ip measured after 0.083 to 24 hrs by LC-MS/MS analysis", "format": "ADME, organism-based", "conditions": "in vivo"}, "[20]": {"assay": "Ratio of drug level in brain to plasma in CD1 mouse at 400 mg/kg, ip after 2 hrs by LC-MS/MS analysis", "format": "ADME, organism-based", "conditions": "brain and plasma, read-out: BPR", "method_in_brief": "as §3"}, "[21]": {"system": "Mus musculus", "assay": "Anti-seizure activity in ip dosed CF1 mouse assessed as attenuation of clonic forebrain seizures treated 1 hr before PTZ dosing and measured after 30 mins by scPTZ test", "format": "functional", "method_in_brief": "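Male CF-1 mice, n=8 per dose, given compound ip in 0.5% HPMC. PTZ 85 mg/kg s.c. in the neck at 1 h. Animals observed 30 min in isolation cages for clonic spasms lasting 3–5 s; those without spasms counted protected.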"}, "[22]": {"assay": "Drug level in CD1 mouse brain at 400 mg/kg, ip after 8 hrs by LC-MS/MS analysis", "format": "ADME, organism-based", "conditions": "read-out: Drug uptake", "method_in_brief": "as §3"}, "[23]": {"assay": "Drug level in CD1 mouse plasma at 400 mg/kg, ip after 8 hrs by LC-MS/MS analysis", "format": "ADME, organism-based", "method_in_brief": "as §3"}, "[24]": {"assay": "AUClast in CD1 mouse at 20 mg/kg, po measured after 0.083 to 24 hrs by LC-MS/MS analysis", "format": "ADME, organism-based", "set-up": "time 0.083-24 hr, dose 20 mg/kg, route oral", "conditions": "in vivo", "method_in_brief": "as §1"}, "[25]": {"biological_target": "T1, Cytochrome P450 1A2 (Homo sapiens, UniProt P05177)", "T1 sequence (P05177 whole entry)": "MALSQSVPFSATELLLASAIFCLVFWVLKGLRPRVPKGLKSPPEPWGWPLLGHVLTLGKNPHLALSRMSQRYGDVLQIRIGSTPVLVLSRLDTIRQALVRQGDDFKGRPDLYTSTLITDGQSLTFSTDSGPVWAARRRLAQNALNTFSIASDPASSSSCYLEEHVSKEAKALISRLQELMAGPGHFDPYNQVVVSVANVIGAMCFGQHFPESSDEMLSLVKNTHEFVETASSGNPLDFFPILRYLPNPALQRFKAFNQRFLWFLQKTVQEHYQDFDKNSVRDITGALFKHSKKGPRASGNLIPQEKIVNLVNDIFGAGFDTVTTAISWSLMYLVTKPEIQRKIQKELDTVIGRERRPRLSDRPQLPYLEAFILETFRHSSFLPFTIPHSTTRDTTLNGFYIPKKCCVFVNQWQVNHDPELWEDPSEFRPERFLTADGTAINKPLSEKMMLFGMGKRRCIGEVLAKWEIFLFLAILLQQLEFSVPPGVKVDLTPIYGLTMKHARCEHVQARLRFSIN", "assay": "Inhibition of CYP1A2 in human liver microsomes using isoform-specific probe substrates incubated for 15 to 30 mins by LC-MS/MS analysis", "format": "ADME", "method_in_brief": "as §2"}}}
{"molecule": "CC(C)CCNC1=CC(=O)c2ccccc2C1=O", "values": [{"measurement": "AUC(0-t)", "setting": "[1]", "result": 1720, "unit": "ng·h/mL"}, {"measurement": "IC50", "setting": "[2]", "result": "> 100", "unit": "µM"}, {"measurement": "concentration at 1 h", "setting": "[3]", "result": 1690, "unit": "ng/mL"}, {"measurement": "concentration at 0.5 h", "setting": "[4]", "result": 3320, "unit": "ng/g"}, {"measurement": "Kp at 4 h", "setting": "[5]", "result": 1}, {"measurement": "IC50", "setting": "[6]", "result": "> 100", "unit": "µM"}, {"measurement": "Cmax", "setting": "[7]", "result": 1020, "unit": "ng/mL"}, {"measurement": "concentration at 4 h", "setting": "[8]", "result": 3740, "unit": "ng/mL"}, {"measurement": "concentration at 2 h", "setting": "[9]", "result": 2750, "unit": "ng/mL"}, {"measurement": "concentration at 2 h", "setting": "[10]", "result": 4930, "unit": "ng/g"}, {"measurement": "Cmax", "setting": "[11]", "result": 320, "unit": "ng/mL"}, {"measurement": "Drug metabolism", "setting": "[12]", "result": "Metabolite_Notdetected"}, {"measurement": "Drug uptake(free)", "setting": "[13]", "result": 123, "unit": "nM"}, {"measurement": "TD50", "setting": "[14]", "result": "> 800", "unit": "mg/kg"}, {"measurement": "inhibition at 48 h, 10 µM", "setting": "[15]", "result": 11.9, "unit": "%"}, {"measurement": "Drug metabolism", "setting": "[16]", "result": "Metabolite_Notdetected"}, {"measurement": "ED50", "setting": "[17]", "result": 108, "unit": "mg/kg"}, {"measurement": "Activity", "setting": "[18]", "result": "Toxic"}, {"measurement": "Tmax", "setting": "[19]", "result": 1, "unit": "h"}, {"measurement": "Kp at 2 h", "setting": "[20]", "result": 1.79}, {"measurement": "ED50", "setting": "[21]", "result": 349, "unit": "mg/kg"}, {"measurement": "concentration at 8 h", "setting": "[22]", "result": 2630, "unit": "ng/g"}, {"measurement": "concentration at 8 h", "setting": "[23]", "result": 3220, "unit": "ng/mL"}, {"measurement": "AUC(0-t)", "setting": "[24]", "result": 903, "unit": "ng·h/mL"}, {"measurement": "IC50", "setting": "[25]", "result": 5.57, "unit": "µM"}]}
